Assay results: ChEMBL document CHEMBL3286111, “Tryptophan hydroxylase 1 (Tph-1)-targeted bone anabolic agents for osteoporosis” (J Med Chem, 2014)

Assay: Cytotoxicity against rat RBL2H3 cells by MTT assay
Assay type: cell-based
Parameters: concentration or dose not given beside the values
Conditions: rbl-2h3
Outline: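 RBL2H3 cells (α-MEM) or PC12 cells (D-MEM), both with 10% FBS, treated at a single dose in 0.1% DMSO; 0.1% DMSO control; 37 °C, 5% CO2. MTT (5 mg/mL) added 4 h before the end, then SDS/DMF lysis buffer (pH 7.2) for 6 h; absorbance read at 570 nm. Cytotoxicity % calculated from background-corrected OD versus control.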
`CC(=O)O[C@H]1CC[C@]2(C)[C@H]3CC=C4[C@@H]5[C@@H](C)[C@H](C)CC[C@]5(C(=O)O)CC[C@@]4(C)[C@]3(C)CC[C@H]2C1(C)C` [O-ACETYLURSOLIC ACID] showed an Activity of 4.1%. In the case of `CCOC(=O)CNC(=O)[C@]12CC[C@@H](C)[C@H](C)[C@H]1C1=CC[C@@H]3[C@@]4(C)Cc5cnn(-c6ccccc6)c5C(C)(C)[C@@H]4CC[C@@]3(C)[C@]1(C)CC2`, the Activity was 1.2%. Molecule `COC(=O)C(Cc1ccccc1)NC(=O)[C@]12CC[C@@H](C)[C@H](C)[C@H]1C1=CC[C@@H]3[C@@]4(C)Cc5nc6cc(Cl)c(Cl)cc6nc5C(C)(C)[C@@H]4CC[C@@]3(C)[C@]1(C)CC2` (stereo partly drawn) has an Activity of 7.7%. Work on `C[C@H]1[C@H](C)CC[C@]2(C(=O)O)CC[C@]3(C)C(=CC[C@@H]4[C@@]5(C)Cc6nc7cc(Cl)c(Cl)cc7nc6C(C)(C)[C@@H]5CC[C@]43C)[C@H]12` yielded an Activity of 2.2%. `CCOC(=O)CNC(=O)[C@]12CC[C@@H](C)[C@H](C)[C@H]1C1=CC[C@@H]3[C@@]4(C)Cc5c([nH]c6ccc(Cl)cc56)C(C)(C)[C@@H]4CC[C@@]3(C)[C@]1(C)CC2` showed an Activity of 14.7%. With `CCOC(=O)CNC(=O)[C@]12CC[C@@H](C)[C@H](C)[C@H]1C1=CC[C@@H]3[C@@]4(C)CCC(=O)C(C)(C)[C@@H]4CC[C@@]3(C)[C@]1(C)CC2` the Activity was 1.7%. `C[C@H]1[C@H](C)CC[C@]2(C(=O)O)CC[C@]3(C)C(=CC[C@@H]4[C@@]5(C)Cc6cn[nH]c6C(C)(C)[C@@H]5CC[C@]43C)[C@H]12` showed an Activity of 0.1%. Molecule `COC(=O)C(CC(C)C)NC(=O)[C@]12CC[C@@H](C)[C@H](C)[C@H]1C1=CC[C@@H]3[C@@]4(C)Cc5cn[nH]c5C(C)(C)[C@@H]4CC[C@@]3(C)[C@]1(C)CC2` (stereo partly drawn) has an Activity of 0.9%. `COC(=O)C(Cc1ccccc1)NC(=O)[C@]12CC[C@@H](C)[C@H](C)[C@H]1C1=CC[C@@H]3[C@@]4(C)Cc5cnn(-c6ccccc6)c5C(C)(C)[C@@H]4CC[C@@]3(C)[C@]1(C)CC2` (stereo partly drawn) gave an Activity of 0.9%. `CCOC(=O)CNC(=O)[C@]12CC[C@@H](C)[C@H](C)[C@H]1C1=CC[C@@H]3[C@@]4(C)C=C(C#N)C(=O)C(C)(C)[C@@H]4CC[C@@]3(C)[C@]1(C)CC2` showed an Activity of 50.1%. Molecule `COC(=O)C(CC(C)C)NC(=O)[C@]12CC[C@@H](C)[C@H](C)[C@H]1C1=CC[C@@H]3[C@@]4(C)CC[C@H](OC(C)=O)C(C)(C)[C@@H]4CC[C@@]3(C)[C@]1(C)CC2` (stereo partly drawn) has an Activity of 6.6%. `C[C@H]1[C@H](C)CC[C@]2(C(=O)NCCC3CCN(Cc4ccccc4)CC3)CC[C@]3(C)C(=CC[C@@H]4[C@@]5(C)Cc6nc7ccccc7nc6C(C)(C)[C@@H]5CC[C@]43C)[C@H]12` gave an Activity of 59.5%. In the case of `C[C@H]1[C@H](C)CC[C@]2(C(=O)O)CC[C@]3(C)C(=CC[C@@H]4[C@@]5(C)Cc6cncnc6C(C)(C)[C@@H]5CC[C@]43C)[C@H]12`, the Activity was 4.3%. With `CCOC(=O)CNC(=O)[C@]12CC[C@@H](C)[C@H](C)[C@H]1C1=CC[C@@H]3[C@@]4(C)Cc5cnn(-c6ccc(F)cc6)c5C(C)(C)[C@@H]4CC[C@@]3(C)[C@]1(C)CC2` the Activity was 15.8%. Work on `C[C@H]1[C@H](C)CC[C@]2(C(=O)O)CC[C@]3(C)C(=CC[C@@H]4[C@@]5(C)Cc6nc7ccccc7nc6C(C)(C)[C@@H]5CC[C@]43C)[C@H]12` yielded an Activity of 3.5%. For `C[C@H]1[C@H](C)CC[C@]2(C(=O)O)CC[C@]3(C)C(=CC[C@@H]4[C@@]5(C)Cc6cnoc6C(C)(C)[C@@H]5CC[C@]43C)[C@H]12`, the Activity was 2.1%. `COC(=O)C(CC(C)C)NC(=O)[C@]12CC[C@@H](C)[C@H](C)[C@H]1C1=CC[C@@H]3[C@@]4(C)Cc5c([nH]c6ccc(Cl)cc56)C(C)(C)[C@@H]4CC[C@@]3(C)[C@]1(C)CC2` (stereo partly drawn) showed an Activity of 15%. Molecule `COC(=O)C(Cc1ccccc1)NC(=O)[C@]12CC[C@@H](C)[C@H](C)[C@H]1C1=CC[C@@H]3[C@@]4(C)Cc5cncnc5C(C)(C)[C@@H]4CC[C@@]3(C)[C@]1(C)CC2` (stereo partly drawn) has an Activity of 2.6%.
